Source: ChEMBL document CHEMBL1938233, “2-Oxo-N-aryl-1,2,3,4-tetrahydroquinoline-6-sulfonamides as activators of the tumor cell specific M2 isoform of pyruvate kinase” (Bioorg Med Chem Lett, 2011)
Calls of active or inactive are those of the source. No cut-off for these calls is given here.

How the values were obtained:
[1] = target: T1, Pyruvate kinase PKM (Homo sapiens, UniProt P14618); test: Activation of human PKM2 assessed as ATP product formation at 57 µM after 1 hr by luminescent pyruvate kinase-luciferase coupled assay
Target sequence in this assay (P14618 2-531 limits assumed): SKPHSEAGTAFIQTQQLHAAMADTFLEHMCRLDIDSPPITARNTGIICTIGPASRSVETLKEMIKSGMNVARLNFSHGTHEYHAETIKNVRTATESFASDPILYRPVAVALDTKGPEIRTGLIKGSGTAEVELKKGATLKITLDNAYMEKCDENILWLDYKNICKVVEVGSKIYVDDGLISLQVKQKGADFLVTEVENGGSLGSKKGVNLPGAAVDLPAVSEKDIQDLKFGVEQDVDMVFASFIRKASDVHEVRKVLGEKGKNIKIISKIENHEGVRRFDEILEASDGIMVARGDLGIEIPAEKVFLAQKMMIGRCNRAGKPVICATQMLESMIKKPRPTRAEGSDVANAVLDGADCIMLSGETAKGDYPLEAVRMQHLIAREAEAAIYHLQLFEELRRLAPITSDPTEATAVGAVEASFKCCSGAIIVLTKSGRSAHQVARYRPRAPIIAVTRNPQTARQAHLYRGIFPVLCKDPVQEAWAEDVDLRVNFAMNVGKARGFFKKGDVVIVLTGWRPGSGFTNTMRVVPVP

[2] = tested on: Liver microsomes; test: Half life in human liver microsomes at 2 uM after 2 mins by LC/MS/MS analysis; type: ADME, Microsome
[3] = tested on: Liver; test: Half life in mouse liver microsomes at 2 uM after 2 mins by LC/MS/MS analysis; type: ADME, Microsome
[4] = target: T1, Pyruvate kinase PKM; test: Activation of human PKM2 assessed as ATP product formation after 1 hr by luminescent pyruvate kinase-luciferase coupled assay
Summary of the method: (§1)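 Luminescent pyruvate kinase–luciferase coupled assay. AC50 is the mean of three separate experiments. Maximum response is % activation at 57 μM compound, normalized as described in the supporting information.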

[5] = target: T1, Pyruvate kinase PKM; test: Activation of human PKM2 assessed as ATP product formation at 57 uM after 1 hr by luminescent pyruvate-kinase luciferase coupled assay
Summary of the method: as §1
Target sequence in this assay (P14618 2-531 limits assumed): as above

[6] = Apparent permeability from apical to basolateral side of human Caco2 cells at pH 7.4 after 2 hrs by LC/MS/MS analysis; type: ADME, cell-based; conditions: Caco-2, pH 7.4
[7] = Apparent permeability from basolateral to apical side of human Caco2 cells at pH 7.4 after 2 hrs by LC/MS/MS analysis; type: ADME, cell-based; conditions: Caco-2, pH 7.4
[8] = target: Pyruvate kinase PKLR (Homo sapiens) (UniProt P30613); test: Activation of PKLR assessed as ATP product formation at 57.5 uM after 1 hr by luminescent pyruvate kinase-luciferase coupled assay
[9] = tested on: Caco-2; test: Efflux ratio of permeability from basolateral to apical side over apical to basolateral side in human Caco2 cells at pH 7.4 after 2 hrs by LC/MS/MS analysis; conditions: caco-2, pH 7.4, 2 h
[10] = target: T1, Pyruvate kinase PKM; test: Activation of human PKM2 assessed as reduction in Km for PEP at 10 uM by after 6 mins by fluorescent pyruvate kinase-lactate dehydrogenase coupled assay
Summary of the method: (§2)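 PK–LDH coupled kinetic assay run at about 22 °C with 10 nM PKM2, 200 mM KCl and 15 mM MgCl2. Either ADP or PEP was held at 4.0 mM while the other substrate was varied. Initial velocity (pmol/min) was measured with and without compound at 10 μM.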
Target sequence in this assay (P14618 2-531 limits assumed): as above

[11] = target: T1, Pyruvate kinase PKM; test: Activation of human PKM2 assessed as effect on Km of ADP at 10 uM by after 6 mins by fluorescent pyruvate kinase-lactate dehydrogenase coupled assay
Summary of the method: as §2
Target sequence in this assay (P14618 2-531 limits assumed): as above

[12] = Aqueous kinetic solubility of the compound in PBS buffer; type: physicochemical

Pyruvate kinase PKLR (Homo sapiens), sequence (P30613 whole entry, looked up): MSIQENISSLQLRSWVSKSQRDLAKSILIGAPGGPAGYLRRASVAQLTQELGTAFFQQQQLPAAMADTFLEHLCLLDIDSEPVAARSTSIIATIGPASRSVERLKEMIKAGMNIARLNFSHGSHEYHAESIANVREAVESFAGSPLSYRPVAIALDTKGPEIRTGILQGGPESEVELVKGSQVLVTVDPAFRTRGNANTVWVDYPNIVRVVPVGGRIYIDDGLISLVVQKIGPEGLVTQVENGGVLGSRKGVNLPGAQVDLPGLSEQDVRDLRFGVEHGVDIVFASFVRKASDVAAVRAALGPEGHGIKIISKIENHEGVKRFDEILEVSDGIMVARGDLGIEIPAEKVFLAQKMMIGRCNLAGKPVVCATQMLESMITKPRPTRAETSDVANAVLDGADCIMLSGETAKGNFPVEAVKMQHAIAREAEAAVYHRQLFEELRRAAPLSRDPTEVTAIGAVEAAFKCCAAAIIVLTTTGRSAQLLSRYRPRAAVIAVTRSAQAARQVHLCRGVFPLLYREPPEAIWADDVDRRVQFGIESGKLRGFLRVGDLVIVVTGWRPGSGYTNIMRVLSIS

| Emax [1] | Emax [5] | Compound | further results |
| --- | --- | --- | --- |
| 109% |  | Cc1ccc(NS(=O)(=O)c2cc3c(cc2Cl)CCC(=O)N3)cc1Cl |  |
| 102% |  | CNc1cc2c(cc1S(=O)(=O)Nc1ccc(C)c(C)c1)CCC(=O)N2 | t1/2 [2]: 19.7 min; t1/2 [3]: 19.1 min |
|  | 104% | O=C1CCc2cc(S(=O)(=O)Nc3cccc(Cl)c3)ccc2N1 | EC50 [4]: 0.41 µM |
|  | inactive | O=C1CCc2cc(S(=O)(=O)Nc3cccnc3)ccc2N1 |  |
|  | 106% | O=C1CCc2cc(S(=O)(=O)Nc3ccc(Cl)cc3)ccc2N1 |  |
| 96% |  | Cc1ccc(NS(=O)(=O)c2cc3c(cc2N[C@@H](C)CO)NC(=O)CC3)cc1Cl | EC50 [4]: 0.06 µM; t1/2 [2]: 30.4 min; t1/2 [3]: 22.9 min; Papp A→B at 2 h [6]: 11.3 nm/s; Papp B→A at 2 h [7]: 119 nm/s; Activity [8]: < 25%; Ratio [9]: 10.51 |
| 62% |  | Cc1ccc(NS(=O)(=O)c2ccc3c(c2)CCC(C)(C)O3)cc1C |  |
| 58% |  | CC(=O)Nc1cccc(S(=O)(=O)Nc2ccc(C)c(C)c2)c1 |  |
|  | 101% | O=C1CCc2cc(S(=O)(=O)Nc3cccc(F)c3)ccc2N1 | EC50 [4]: 0.79 µM |
| 88% |  | Cc1ccc(NS(=O)(=O)c2ccc3c(c2)CCCC(=O)N3)cc1C |  |
| 76% |  | CC(=O)N1CCCc2cc(S(=O)(=O)Nc3ccc(C)c(C)c3)ccc21 |  |
|  |  | Cc1ccc(NS(=O)(=O)c2cc(Br)cc3c2NC(=O)CC3)cc1C | Activity [4]: inactive |
| inactive |  | Cc1ccc(NS(=O)(=O)c2cc3c(cc2N2CCC(N(C)C)C2)NC(=O)CC3)cc1C (racemic) |  |
|  | 94% | Cc1ccccc1NS(=O)(=O)c1ccc2c(c1)CCC(=O)N2 |  |
| 106% |  | CCN(CC)c1cc2c(cc1S(=O)(=O)Nc1ccc(C)c(C)c1)CCC(=O)N2 |  |
| 47% |  | Cc1ccc(NS(=O)(=O)c2cc3c(cc2N2CCCCC2)NC(=O)CC3)cc1C |  |
|  |  | COc1cccc(Cn2ncc3c4sc([S+](C)[O-])cc4n(C)c3c2=O)c1 (stereo not given) | EC50 [4]: 0.073 µM |
| inactive |  | Cc1ccc(NS(=O)(=O)c2cccc(C(=O)O)c2)cc1C |  |
|  | inactive | O=C1CCc2cc(S(=O)(=O)Nc3cccc(-c4ccccc4)c3)ccc2N1 |  |
| 95% |  | Cc1cc(NS(=O)(=O)c2cc3c(cc2N[C@@H](C)CO)NC(=O)CC3)ccc1F |  |
|  | 109% | O=C1CCc2cc(S(=O)(=O)Nc3cccc(C(F)(F)F)c3)ccc2N1 |  |
| 123% |  | Cc1ccc(NS(=O)(=O)c2cc3c(cc2N2CCCC2)NC(=O)CC3)cc1C |  |
| 106% |  | Cc1ccc(NS(=O)(=O)c2cc3c(cc2N(C)C)CCC(=O)N3)cc1C |  |
| 116% |  | Cc1ccc(NS(=O)(=O)c2cc3c(cc2N[C@@H](C)CO)NC(=O)CC3)cc1C | EC50 [4]: 0.17 µM |
| 92% |  | C[C@@H](CO)Nc1cc2c(cc1S(=O)(=O)Nc1ccc(F)c(Cl)c1)CCC(=O)N2 | t1/2 [2]: 78.8 min; t1/2 [3]: 36.3 min; Papp A→B at 2 h [6]: 16.1 nm/s; Papp B→A at 2 h [7]: 175 nm/s; Activity [8]: < 25%; Ratio [9]: 10.91 |
| 112% |  | Cc1ccc(NS(=O)(=O)c2cc3c(cc2F)NC(=O)CC3)cc1Cl | t1/2 [2]: 22.9 min; t1/2 [3]: 54.1 min; Papp A→B at 2 h [6]: 62.2 nm/s; Papp B→A at 2 h [7]: 62.4 nm/s; Ratio [9]: 1 |
|  | 104% | Cc1ccc(NS(=O)(=O)c2ccc3c(c2)CCC(=O)N3)cc1Cl | EC50 [4]: 0.1 µM |

| Emax [1] | Emax [5] | Compound | further results |
| --- | --- | --- | --- |
| < 40% |  | CC(=O)Nc1ccc(S(=O)(=O)Nc2ccc(C)c(C)c2)cc1 |  |
| 123% |  | Cc1ccc(NS(=O)(=O)c2cc3c(cc2NC(C)C)NC(=O)CC3)cc1C |  |
|  | 121% | Cc1cc(NS(=O)(=O)c2ccc3c(c2)CCC(=O)N3)ccc1Cl |  |
|  | 95% | O=C1CCc2cc(S(=O)(=O)Nc3ccc(Cl)c(Cl)c3)ccc2N1 |  |
| 53% |  | COc1ccc(S(=O)(=O)Nc2ccc(C)c(C)c2)cc1 |  |
| 92% |  | Cc1ccc(NS(=O)(=O)c2cc3c(cc2Cl)CCC(=O)N3)cc1C |  |
| inactive |  | Cc1ccc(NS(=O)(=O)c2cc3c(cc2/C=C/c2ccccc2)NC(=O)CO3)cc1C |  |
| 93% |  | Cc1cc(NS(=O)(=O)c2cc3c(cc2F)NC(=O)CC3)ccc1Cl |  |
| 129% |  | Cc1ccc(NS(=O)(=O)c2cc3c(cc2N(C)C)NC(=O)CC3)cc1C | t1/2 [2]: 19.4 min; t1/2 [3]: 21.7 min |
|  | 73% | O=C1CCc2cc(S(=O)(=O)Nc3ccc4c(c3)CCC4)ccc2N1 |  |
|  | 138% | Cc1ccc(NS(=O)(=O)c2ccc3c(c2)CCC(=O)N3)cc1F |  |
| inactive |  | Cc1ccc(NS(=O)(=O)c2cc3c(cc2-c2ccccc2)NC(=O)CO3)cc1C |  |
|  |  | Cc1ccc(NS(=O)(=O)c2cc(Br)cc3c2NC(=O)CC3)cc1Cl | Activity [4]: inactive |
|  | 121% | O=C1CCc2cc(S(=O)(=O)Nc3ccc4ccccc4c3)ccc2N1 |  |
|  | inactive | O=C1CCc2cc(S(=O)(=O)Nc3ccc4ncccc4c3)ccc2N1 |  |
| 81% |  | Cc1ccc(NS(=O)(=O)c2ccc3c(c2)N(C)CCO3)cc1C |  |
| 92% |  | Cc1cc(NS(=O)(=O)c2cc3c(cc2F)NC(=O)CC3)ccc1F |  |
| 96% |  | CC(=O)N1CCc2cc(S(=O)(=O)Nc3ccc(C)c(C)c3)ccc21 |  |
|  |  | Cc1ccc(NS(=O)(=O)c2cc(N[C@@H](C)CO)cc3c2NC(=O)CC3)cc1Cl | Activity [4]: inactive |
| 60% |  | Cc1ccc(NS(=O)(=O)c2ccc(N3CCCC3=O)cc2)cc1C |  |
| inactive |  | Cc1ccc(NS(=O)(=O)c2ccc3[nH]c(=O)[nH]c3c2)cc1C |  |
| 95% |  | Cc1ccc(NS(=O)(=O)c2ccc3c(c2)oc(=O)n3C)cc1C |  |
|  | 102% | Cc1ccc(NS(=O)(=O)c2ccc3c(c2)CCC(=O)N3)cc1 |  |
|  | 100% | O=C1CCc2cc(S(=O)(=O)Nc3ccc4c(c3)OCCO4)ccc2N1 |  |
| inactive |  | Cc1ccc(NS(=O)(=O)c2ccc(F)cc2)cc1C |  |
| 119% |  | Cc1ccc(NS(=O)(=O)c2ccc3c(c2)CC(=O)N3C)cc1C |  |
| 51% |  | Cc1ccc(NS(=O)(=O)c2cc3c(cc2Br)CCC(=O)N3)cc1Cl | EC50 [4]: 7.43 µM |

| Emax [1] | Emax [5] | Compound | further results |
| --- | --- | --- | --- |
|  | 115% | COc1cccc(NS(=O)(=O)c2ccc3c(c2)CCC(=O)N3)c1 |  |
| 132% |  | Cc1ccc(NS(=O)(=O)c2cc3c(cc2NCCO)NC(=O)CC3)cc1C |  |
|  | 95% | O=C1CCc2cc(S(=O)(=O)Nc3ccccc3F)ccc2N1 |  |
|  | 85% | COc1ccc(NS(=O)(=O)c2ccc3c(c2)CCC(=O)N3)cc1 |  |
|  | 128% | Cc1cc(NS(=O)(=O)c2ccc3c(c2)CCC(=O)N3)ccc1F |  |
| 54% |  | Cc1ccc(NS(=O)(=O)c2cc3c(cc2N[C@@H](C)CO)CCC(=O)N3)cc1Cl |  |
| 52% |  | Cc1ccc(NS(=O)(=O)c2cc3c(cc2Br)CCC(=O)N3)cc1C | EC50 [4]: 6.6 µM |
| 71% |  | Cc1ccc(NS(=O)(=O)c2cccc(Cl)c2)cc1C |  |
| 111% |  | Cc1ccc(NS(=O)(=O)c2cc3c(cc2C)NC(=O)CO3)cc1C |  |
|  |  | Cc1ccc(NS(=O)(=O)c2ccc3c(c2)CCC(=O)N3)cc1C | EC50 [4]: 0.79 µM; t1/2 [2]: 6 min; t1/2 [3]: 17.3 min; Papp A→B at 2 h [6]: 149 nm/s; Papp B→A at 2 h [7]: 122 nm/s; Activity [8]: < 25%; Ratio [9]: 0.82 |
|  | 84% | O=C1CCc2cc(S(=O)(=O)Nc3ccc(F)cc3)ccc2N1 |  |
| 108% |  | Cc1ccc(NS(=O)(=O)c2cc3c(cc2N[C@H](C)CO)NC(=O)CC3)cc1C | EC50 [4]: 0.88 µM |
|  | 123% | O=C1CCc2cc(S(=O)(=O)Nc3ccc(F)c(Cl)c3)ccc2N1 | EC50 [4]: 0.29 µM |
| 57% |  | Cc1ccc(NS(=O)(=O)c2ccc3c(c2)CC(=O)N3)cc1C |  |
| 101% |  | Cc1ccc(NS(=O)(=O)c2cc3c(cc2F)NC(=O)CC3)cc1C | t1/2 [2]: 16.5 min; t1/2 [3]: 34.3 min |
|  | inactive | O=C1CCc2cc(S(=O)(=O)Nc3ccncc3)ccc2N1 |  |
|  |  | Cc1ccc(NS(=O)(=O)c2cc(N[C@@H](C)CO)cc3c2NC(=O)CC3)cc1C | Activity [4]: inactive |
| 88% |  | O=C1CCc2cc(S(=O)(=O)Nc3ccc(F)c(Cl)c3)c(F)cc2N1 | EC50 [4]: 0.09 µM; Activity [10]: Active; Activity [11]: inactive; t1/2 [2]: 277.2 min; t1/2 [3]: 117.5 min; Papp A→B at 2 h [6]: 93.8 nm/s; Papp B→A at 2 h [7]: 79.1 nm/s; Activity [8]: < 25%; Ratio [9]: 0.84 |
|  | 101% | Cc1cccc(NS(=O)(=O)c2ccc3c(c2)CCC(=O)N3)c1 | EC50 [4]: 0.25 µM |
| 80% |  | Cc1ccc(NS(=O)(=O)c2cc3c(cc2Cl)NC(=O)CO3)cc1C |  |
| 83% |  | Cc1ccc(NS(=O)(=O)c2cc3c(cc2NCC(C)(C)O)NC(=O)CC3)cc1C |  |
| 81% |  | Cc1ccc(NS(=O)(=O)c2ccc3c(c2)NC(=O)CO3)cc1C |  |
| 47% |  | Cc1ccc(NS(=O)(=O)c2ccc3c(ccn3C)c2)cc1C | EC50 [4]: 19.9 µM |
| 124% |  | Cc1ccc(NS(=O)(=O)c2cc3c(cc2NC(C)CO)NC(=O)CC3)cc1C (racemic) | EC50 [4]: 0.23 µM; Kinetic_solubility [12]: > 120 µM |
| 69% |  | Cc1ccc(NS(=O)(=O)c2ccc3ccccc3c2)cc1C |  |
